From publication PMC10348038 (Journal of Enzyme Inhibition and Medicinal Chemistry, 2023) come the findings set out here.

For assay [1], the target named is PD-1/PD-L1 interaction (Homo sapiens, UniProt Q9NZQ7). As to the kind of experiment: HTRF PD1/PD-L1 binding assay. To be noted: IC50 against the PD-1/PD-L1 interaction. Background: In TR-FRET formats the signal depends on donor and acceptor labels being close together.
Assay [2] relates to MRC-5 cells. As to the kind of experiment: CCK-8 cell viability assay, normal MRC-5 cells. The assay is classed as cell-based. To be noted: for IC50: Homo sapiens, MRC5, 60 h, read-out: IC50 MRC-5. An outline of the steps:
(§1)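 Cells grown in DMEM or RPMI-1640 with 10% FBS and 1% penicillin-streptomycin at 37 °C, 5% CO2. Seeded in 96-well plates at densities suited to each line's growth rate and settled 8 h, then exposed 60 h to test compound at 0, 1, 2, 4, 8, 16 and 32 μM from 10 mM DMSO stocks. […] CCK-8 added for 0.5–1 h, OD read at 450 nm, viability normalised to control; mean ± SEM, n = 3.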
Background: Tetrazolium dyes change colour on reduction, which living cells bring about.

The target of assay [3] is PD-L1 (Homo sapiens, UniProt Q9NZQ7). As to the kind of experiment: Western blot of PD-L1 protein expression in MDA-MB-231 cells. The format is cell-based. To be noted: MDA-MB-231, 48 h, 1, 2 and 4 μM. An outline of the steps: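 MDA-MB-231 cells treated 48 h with test compound at 1, 2 and 4 μM, BMS202 as positive control; in a further arm, 4 μM with or without GSK-3β inhibitor (40 nM) for 48 h. Lysates separated by SDS-PAGE, transferred to PVDF, blocked 2 h in 5% BSA/TBST, probed overnight at 4 °C with anti-PD-L1 (1:1000). Mean ± SEM, n = 3.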
Sequence of PD-L1 (Q9NZQ7 19-290): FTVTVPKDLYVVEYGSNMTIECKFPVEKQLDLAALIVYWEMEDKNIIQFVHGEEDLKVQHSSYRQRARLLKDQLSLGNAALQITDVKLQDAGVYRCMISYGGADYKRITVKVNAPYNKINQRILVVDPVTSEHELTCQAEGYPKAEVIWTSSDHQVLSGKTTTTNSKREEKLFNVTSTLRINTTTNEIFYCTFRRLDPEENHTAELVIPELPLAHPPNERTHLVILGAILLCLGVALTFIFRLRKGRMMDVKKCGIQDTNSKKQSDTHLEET
(A western blot detects proteins with antibodies after separation by electrophoresis.)

For assay [4], the system named is MDA-MB-231 cells. The assay is described as follows: CCK-8 cell viability assay, MDA-MB-231. The format is cell-based. To be noted: Homo sapiens, MDA-MB-231, 60 h, read-out: IC50 MDA-MB-231. The procedure, abridged: as §1
Assay [5] has as its system p-AKT1 (Ser473). As to the kind of experiment: Western blot of AKT phosphorylation in MDA-MB-231 cells. The conditions noted are these: 4 μM, 48 h, MDA-MB-231, Western blot. The format is cell-based. An outline of the steps: (§2)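 MDA-MB-231 cells exposed to test compound at 1, 2 and 4 μM for 48 h. Lysates run on SDS-PAGE and transferred to PVDF. Membranes blocked 2 h in 5% BSA/TBST, then probed overnight at 4 °C with antibodies to AKT, p-AKT, mTOR and p-mTOR (1:1000). Mean ± SEM, n = 3.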

Assay [6] relates to MDA-MB-231 cells. As to the kind of experiment: Flow cytometry apoptosis analysis. The assay is classed as cell-based. The conditions noted are these: 48 h.
Assay [7] has as its system A549. As to the kind of experiment: CCK-8 cell viability assay, A549. The conditions noted are these: Homo sapiens, A549, 60 h, read-out: IC50 A549. The assay is classed as cell-based. The procedure, abridged:
as §1

The subject of assay [8] is MDA-MB-231 cells. As to the kind of experiment: Wound healing assay. The format is cell-based.
The subject of assay [9] is MCF-7. As to the kind of experiment: CCK-8 cell viability assay, MCF-7. The format is cell-based. The conditions noted are these: Homo sapiens, MCF7, 60 h, read-out: IC50 MCF-7. The procedure, abridged: as §1
Assay [10] concerns PD-L1 mRNA. As to the kind of experiment: qPCR of PD-L1 mRNA in MDA-MB-231 cells. The format is cell-based. The conditions noted are these: MDA-MB-231, 48 h.
Assay [11] has as its system MDA-MB-231 tumour. The assay is described as follows: MDA-MB-231 tumour-bearing nude mouse model. The conditions noted are these: intraperitoneal, every 2 days, nine administrations, nude mice. The format is in vivo, BALB/c nude mice. The procedure, abridged:
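Female BALB/c nude mice. MDA-MB-231 cells (within 10 passages) in PBS:Matrigel 1:1 at 3 × 10^7 cells/mL, 100 μL injected subcutaneously into the axilla. From about 200 mm3, test compound given intraperitoneally every 2 days in normal saline with 30% PEG400; cyclophosphamide as comparator. Tumour volume by callipers as length × width² × 0.5. Study ended when control tumours reached 1500 mm3. Tumours excised and weighed; inhibition rate from treated versus control tumour weight.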

The test system of assay [12] is HCC827. The assay is described as follows: CCK-8 cell viability assay, HCC827. The assay is classed as cell-based. To be noted: Homo sapiens, HCC827, 60 h, read-out: IC50 HCC827. The procedure, abridged:
as §1

Assay [13] relates to p-mTOR. The assay is described as follows: Western blot of mTOR phosphorylation in MDA-MB-231 cells. The assay is classed as cell-based. To be noted: 4 μM, 48 h, MDA-MB-231, Western blot. The procedure, abridged:
as §2

Assay [14] concerns MDA-MB-231 cells. As to the kind of experiment: Colony formation assay. The conditions noted are these: for Clone formation, result in words: positive controls, BMS-202 at 1 µM. The assay is classed as cell-based. An outline of the steps:
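MDA-MB-231 seeded at 500 cells/well in 6-well plates, in triplicate. […] Medium renewed every three days. At two weeks: PBS washes, 15 min fixation in 4% paraformaldehyde, 1% crystal violet stain. Colonies of more than 500 cells counted by image analysis; mean ± SEM, n = 3.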

Structures are written as SMILES.

Sequence of PD-1/PD-L1 interaction (Q9NZQ7 19-238 limits assumed): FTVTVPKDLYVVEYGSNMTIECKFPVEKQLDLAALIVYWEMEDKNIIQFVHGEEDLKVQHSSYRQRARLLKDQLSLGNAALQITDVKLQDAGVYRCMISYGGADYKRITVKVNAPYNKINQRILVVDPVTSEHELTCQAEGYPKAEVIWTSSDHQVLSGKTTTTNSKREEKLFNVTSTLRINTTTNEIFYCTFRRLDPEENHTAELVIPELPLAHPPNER

As usually defined, the IC50 is the midpoint of a concentration-inhibition curve. Regarding `N#Cc1cccc(COc2cc(OCc3cccc(-c4cc(F)ccc4F)c3F)ccc2CNCCO)c1` [7b-2, 3-[2-[(2-Hydroxy-ethylamino)-methyl]-5-(2,2',5'-trifluoro-biphenyl-3-ylmethoxy)-phenoxymethyl]-benzonitrile], in assay [1], the 50% inhibitory concentration (IC50) was < 1 µM.
As to `N#Cc1cncc(COc2cc(OCc3cccc(-c4cc(F)ccc4F)c3F)ccc2CNCCO)c1` [7b-4, 5-[2-[(2-Hydroxy-ethylamino)-methyl]-5-(2,2',5'-trifluoro-biphenyl-3-ylmethoxy)-phenoxymethyl]-nicotinonitrile], the IC50 in [1] is < 1 µM.
Regarding `Cc1c(COc2ccc(CNCCN)c(OCc3ccccc3)c2)cccc1-c1ccccc1F` [12j-4, N^1-[2-Benzyloxy-4-(2'-fluoro-2-methyl-biphenyl-3-ylmethoxy)-benzyl]-ethane-1,2-diamine], the IC50 in assay [2] was found to be 10.3 ± 0.12 µM; in assay [4] it was 2.68 ± 0.27 µM; in assay [7], 7.79 ± 0.69 µM; in assay [9], 4.71 ± 0.44 µM; in assay [12], 3.24 ± 0.09 µM. The “IC50 against MRC-5 cells relative to IC50 against MDA-MB-231 cells” value in assay [2] (selectivity normal vs cancer cells) is listed as 3.83 fold. Also, the “PD-L1 protein expression, result in words” value in assay [3] is listed as “down-regulated”. Also, the “Inhibition rate of AKT type I phosphorylated form expression” value in [5] stood at 90%. The Apoptotic ratio entry in assay [6] (4 μM) is given as “exceeded 40.42%”. Moreover, in assay [8] (Homo sapiens, MDA-MB-231, read-out: Migration inhibition rate), the inhibition at 1 µM was 50%. Besides, the “PD-L1 mRNA, result in words” value in assay [10] is listed as “decreased”. For the same molecule, the Tumour inhibition rate was 39.04% in assay [11] (10 mg/kg) and 62.54% in assay [11] (20 mg/kg). Also, the “Inhibition rate of phosphorylated mTOR expression” value in assay [13] is 40%. The “MDA-MB-231 cells' proliferation rate (clone formation)” value in [14] (1 µM, treated 24 h, colonies after two weeks) stood at 40%.
With `COc1c(COc2ccc(CN[C@H](CO)C(=O)O)c(OCc3cncc(C#N)c3)c2)cccc1-c1ccccc1F` [13h-1, N-[2–(5-Cyano-pyridin-3-ylmethoxy)-4-(2'-fluoro-2-methoxy-biphenyl-3-ylmethoxy)-benzyl]-D-serine], the IC50 in assay [2] is 9.31 ± 0.16 µM; in assay [4], 4.67 ± 0.79 µM; in [7], 7.27 ± 0.71 µM; in assay [9], 4.81 ± 0.45 µM; in [12], 6.16 ± 0.76 µM.
Turning to `COc1c(COc2cc(OCc3cccc(C#N)c3)c(CNCCO)cc2Cl)cccc1-c1ccccc1F` [13h-3, 3-{4-Chloro-5–(2'-fluoro-2-methoxy-biphenyl-3-ylmethoxy)-2-[(2-hydroxy-ethylamino)-methyl]-phenoxymethyl}-benzonitrile], the IC50 in [2] was found to be 11.1 ± 0.2 µM; in assay [4], 4.96 ± 0.82 µM; in assay [7] it was 13.5 ± 0.86 µM; in assay [9] it was 5.52 ± 0.57 µM; in assay [12], 5.65 ± 0.56 µM.
Regarding `COc1nc(OCc2cccc(-c3ccccc3)c2C)ccc1CNCCNC(C)=O` [BMS-202, reference compound], the “Migration inhibition, result in words” value in [8] (MDA-MB-231, positive control) was “can hardly inhibit the cancer cells’ migration”. For the same molecule, the “Clone formation, result in words” value in assay [14] is on record as “scarce inhibition activity”.
Regarding `CC(=O)O[C@H]1C(=O)[C@@]2(C)[C@H]([C@H](OC(=O)c3ccccc3)[C@]3(O)C[C@H](OC(=O)[C@H](O)[C@@H](NC(=O)c4ccccc4)c4ccccc4)C(C)=C1C3(C)C)[C@]1(OC(C)=O)CO[C@@H]1C[C@@H]2O` [paclitaxel, reference compound], the Tumour cell apoptosis entry in [6] (1 μM) is on record as “approximately 60%”. In assay [14], the “Clone formation, result in words” value was “Few colonies can be observed”.
